From ChEMBL document CHEMBL3091412, “Discovery of an irreversible HCV NS5B polymerase inhibitor” (Bioorg Med Chem Lett, 2013)
Calls of active or inactive are those of the source. The rule behind the calls is not given here.

Key:
[1] = tested on: Enterovirus C; assay: Inhibition of Poliovirus RNA-dependent RNA polymerase
[2] = tested on: Hepacivirus hominis; assay: Inhibition of HCV NS3 protease
[3] = tested on: Hepacivirus hominis; assay: Inhibition of HCV NS3 helicase
[4] = tested on: Human immunodeficiency virus; assay: Inhibition of HIV RNA-dependent DNA polymerase
[5] = tested on: Hepatitis C virus; assay: Antiviral activity against HCV Con1 in eplicon cells after 3 days by RT-PCR analysis; format: functional, organism-based, Hepacivirus hominis; conditions: isolate Con1, 72 h
Method in brief: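 HCV 1b-Con1 replicon cells seeded at 5000 cells/well one day before treatment; inhibitor in DMSO added as 10 serial twofold dilutions in duplicate (final 0.5% DMSO, 5% FBS). Harvested 3 days post dosing; replicon RNA quantified by real-time RT-PCR (Taqman), GAPDH RNA as endogenous control; EC50 calculated.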

[6] = Irreversible inhibition of HCV1b NS5B delta21 polymerase by radiolabeled nucleotide incorporation assay; design: species or system Hepatitis C virus subtype 1b

SMILES	inhibition [1]	inhibition [2]	inhibition [3]	inhibition [4]	EC50 [5] [nM]	IC50 [6] [nM]
Cc1cc2c(-c3ccc[nH]c3=O)c(C(=O)O)n(Cc3cc4ccccc4nc3Cl)c2cc1F	inactive	inactive	inactive	inactive	–	–
Cc1cc2c(-c3ccc[nH]c3=O)c(C(=O)O)n(Cc3cc4cc(F)c(F)cc4nc3Cl)c2cc1F	–	–	–	–	30	10
Cc1cc2c(-c3ccc[nH]c3=O)c(C(=O)O)n(Cc3c(Cl)nc4ccccc4c3Cl)c2cc1F	–	–	–	–	> 1000	60
